NR2E3 ag-1 = inhibitors of NR2E3-RetCOR corepressor binding, primary screen, NR2E3 agonist project, biochemical, TR-FRET, GST-NR2E3, biotin-RetCOR; AID 2300, 2010; inhibition of corepressor binding, % at 4.78 µM; Photoreceptor-specific nuclear receptor (Homo sapiens), Q9Y5X4; actives 0.12% (n = 320,000); 1536-well;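 active means percent inhibition above the cutoff of mean plus 3 SD of all tested compounds, set per screening campaign, cut at about 20% in these data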
Target sequence (Q9Y5X4 whole entry, looked up): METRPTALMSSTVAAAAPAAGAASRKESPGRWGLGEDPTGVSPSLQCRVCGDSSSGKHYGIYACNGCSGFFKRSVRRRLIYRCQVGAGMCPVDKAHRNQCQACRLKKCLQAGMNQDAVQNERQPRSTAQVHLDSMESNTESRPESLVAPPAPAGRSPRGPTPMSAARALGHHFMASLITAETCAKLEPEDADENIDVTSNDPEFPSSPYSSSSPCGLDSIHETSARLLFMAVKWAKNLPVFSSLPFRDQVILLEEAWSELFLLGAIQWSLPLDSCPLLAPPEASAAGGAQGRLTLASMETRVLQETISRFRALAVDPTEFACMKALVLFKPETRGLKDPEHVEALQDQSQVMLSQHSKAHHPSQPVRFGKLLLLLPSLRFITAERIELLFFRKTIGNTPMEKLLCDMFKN
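System: GST-tagged NR2E3 plus biotinylated RetCOR corepressor; Amount: 1.35 nM GST-tagged NR2E3 final; Dosing: single nominal compound dose of 4.8 µM; Schedule: 5 h incubation at 4 °C; Technique: TR-FRET with europium anti-GST and streptavidin-D2, 340 nm excitation; Controls: biotin wells as high control, 0.6% DMSO wells as low control.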
DAX1 inh-1 = DAX1 (NR0B1) inhibitors on StAR promoter, primary screen, cell-based, luminescence, SF-1 (NR5A1), full-length DAX-1 | inhibition, % at 6.8 µM | HEK293T StAR-luciferase reporter, SF-1/DAX-1 repression relief | AID 652010, 2013 | actives 1.1% (n = 370,000);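 active means inhibition above the mean over all tested compounds plus 3 SD, cut at about 3.6% in these data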;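 further: higher inhibition means more luminescence from relief of DAX-1 repression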
DAX1 inh-2 = DAX1 (NR0B1) inhibitors, primary screen, cell-based, HEK293, Gal4-DAX1, luciferase luminescence. inhibition, % at 6.75 µM. HEK293 Gal4-DAX1 luciferase reporter. AID 504766, 2011. actives 0.99% (n = 340,000);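 active means inhibition above the mean over all tested compounds plus 3 SD, cut at about 4.2% in these data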;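 further: inhibition shows as a rise in luminescence from relieved DAX1 repression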
Target sequence (P51843 207-470 limits assumed): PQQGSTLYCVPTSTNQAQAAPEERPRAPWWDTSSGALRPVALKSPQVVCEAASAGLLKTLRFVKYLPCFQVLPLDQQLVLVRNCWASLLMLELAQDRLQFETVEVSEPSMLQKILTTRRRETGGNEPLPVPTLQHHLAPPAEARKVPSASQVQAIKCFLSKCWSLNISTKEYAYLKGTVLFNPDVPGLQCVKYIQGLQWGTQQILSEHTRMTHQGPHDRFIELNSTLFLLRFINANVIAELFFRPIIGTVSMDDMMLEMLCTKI
NR2E3 ag-2 = NR2E3 agonists in two-hybrid cells, primary screen, cell-based, luminescence, CHO-S, Gal4-NCOR/VP16-NR2E3 | AID 602229, 2012 | luciferase | actives 0.35% (n = 360,000) | inhibition of corepressor binding, % at 3.98 µM | Photoreceptor-specific nuclear receptor (Homo sapiens), Q9Y5X4;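 active means inhibition above the mean of all tested compounds plus 3 SD, cut at about 70% in these data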;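 further: higher means lower luciferase signal from less NR2E3 corepressor binding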
GASC-1 inh = inhibitors of GASC-1 histone demethylase, primary screen, biochemical, fluorescence, DELFIA europium | GST-JMJD2C(1-420) H3K9me3 demethylation | inhibition, % at 2.35 µM | actives 0.069% (n = 330,000) | AID 2099, 2009;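 active means more than half of a compound's replicate wells show inhibition beyond 50%, single wells judged on their own value; inconclusive means some, but no more than half, of replicates pass 50% inhibition; inactive means no replicate passes 50% inhibition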;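 further: signal counts dimethyl H3K9 product captured on neutravidin plate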
SMARCA2 activ = SMARCA2 (BRM) function activators, primary screen, cell-based, luminescence, high throughput; MG213 cells, MMTV-luciferase reporter, dexamethasone, overnight; activation, % at 9.1 µM; actives 1% (n = 370,000); in the data active means activation above about 7.8%
Of the large screens only hits and unclear results are named; the others gave an inactive call. This is a sample that favours compounds with a hit; in the whole collection about 3.2% have one here.

Cc1ccccc1NC(=O)c1cnc2ccccn2c1=O	DAX1 inh-1 4.2
Cc1nn(C)cc1/C=C/C(=O)c1cccs1	DAX1 inh-2 5.2
CN1/C(=C/C(=O)c2cccs2)Sc2ccccc21	DAX1 inh-1 4.4
N#CC(=C1CCCC1)c1nc(-c2ccccc2)cs1	DAX1 inh-2 5.2
COC(=O)[C@]12C[C@H](CC(=O)N3CCCC3)C(=O)N(CCc3ccc(OC)c(OC)c3)C1=C[C@H](C1CCCC1)O[C@@H]2C	none (no result: NR2E3 ag-1, DAX1 inh-2, NR2E3 ag-2, GASC-1 inh)
CC(C)CN(CC(C)C)C(=O)c1cn(C(C)c2ccccc2)nn1 (stereo not drawn)	none (no result: NR2E3 ag-1, DAX1 inh-2, NR2E3 ag-2, GASC-1 inh)
O=C(c1cc([N+](=O)[O-])cc([N+](=O)[O-])c1)N(c1ccccn1)c1ccccn1	none
Cn1c(SCC2CCC2)nnc1-c1ccco1	none (no result: NR2E3 ag-1, DAX1 inh-2, NR2E3 ag-2, GASC-1 inh)
O=C(NCc1c(F)cccc1F)C1CCC(CNS(=O)(=O)c2cccc3cccnc23)CC1 (stereo not drawn)	none (no result: NR2E3 ag-1, DAX1 inh-2, NR2E3 ag-2, GASC-1 inh)
Cc1nnc(SCC(=O)Nc2ccc(Cl)cn2)n1Cc1ccccc1	DAX1 inh-2 6.0
O=C(NCc1ccccc1)C(c1ccccc1)n1c(=O)c(-c2ccco2)nc2ccccc21 (stereo not drawn)	none (no result: NR2E3 ag-1, DAX1 inh-2, NR2E3 ag-2, GASC-1 inh)
CCCCSc1ncc(C(=O)OCC)c(N)n1	DAX1 inh-1 3.7
O=C(CN1CCCCCC1)Nc1cccc(NC(=O)CN2CCCCCC2)c1	DAX1 inh-2 4.5
CC(C)(C)c1ccc(-c2nc(-c3ccncc3)no2)cc1	DAX1 inh-1 3.7
COc1ccc(CN2CCNC(=O)C2CC(=O)N2CCCN(C(C)=O)CC2)cc1OC (stereo not drawn)	none
Cc1[nH]nc(Nc2ccccc2)c1[N+](=O)[O-]	none
Cc1ccc(-n2c(SCC(=O)Nc3ccc4cn[nH]c4c3)nnc2-c2ccccc2)cc1	none (no result: NR2E3 ag-1, DAX1 inh-2, NR2E3 ag-2, GASC-1 inh)
N#CCC[C@@H]1CC[C@]2(CCCN(S(=O)(=O)C3CCCCC3)C2)O1	none (no result: NR2E3 ag-1, DAX1 inh-2, NR2E3 ag-2, GASC-1 inh)
COc1ccc2c(=O)c(Oc3ccc(C(=O)O)cc3)c(C(F)(F)F)oc2c1	DAX1 inh-1 4.2
Cc1ccc(S(=O)(=O)n2ccc(-c3c(-c4ccccc4)noc3C)n2)cc1	none (no result: NR2E3 ag-1, DAX1 inh-2, NR2E3 ag-2, GASC-1 inh)
O=C(c1ccccc1)c1ncc(C(F)(F)F)cc1Cl	none
CCCCCNC(=O)C(c1ccccc1F)n1c(=O)c(-c2ccco2)nc2ccccc21 (stereo not drawn)	none (no result: NR2E3 ag-1, DAX1 inh-2, NR2E3 ag-2, GASC-1 inh)
COc1ccc(-c2cc(C(=O)NN=Cc3ccc(O)c(OC)c3)[nH]n2)cc1	none (no result: NR2E3 ag-1, DAX1 inh-2, NR2E3 ag-2, GASC-1 inh)
CC(C)(C)n1cnc2cc(NCc3ccc(Br)cc3)ccc21	DAX1 inh-2 4.2
CC(=O)N1CCc2cc(N=NC3=C(O)CC(C)(C)CC3=O)ccc21	DAX1 inh-1 3.9
CCCCCCNC(=O)C1CSCCS(=O)(=O)N1Cc1ccc(C)cc1 (stereo not drawn)	none (no result: NR2E3 ag-1, DAX1 inh-2, NR2E3 ag-2, GASC-1 inh)
CC1=C(C)/C(=N\OS(=O)(=O)c2ccccc2)C=CC1=O	NR2E3 ag-2 74 (no result: DAX1 inh-1, SMARCA2 activ)
Cc1ccc(N2C(=O)c3ccccc3C2Nc2cccnc2)nc1 (stereo not drawn)	none
Cc1ccccc1CN1CCCCC(NC(=O)C2CCCCC2)C1=O (stereo not drawn)	none (no result: NR2E3 ag-1, DAX1 inh-2, NR2E3 ag-2, GASC-1 inh)
O=c1[nH]cc(N=Cc2cc(Cl)cc(Cl)c2O)c(=O)[nH]1	GASC-1 inh 66
OC[C@H]1CC[C@@H]2O[C@H](CCc3ccc(-c4ccc(F)cc4)cc3)[C@H](n3cc(C4CC4)nn3)C[C@@H]2O1	none (no result: NR2E3 ag-1, DAX1 inh-2, NR2E3 ag-2, GASC-1 inh)
O=C(CN1CCc2ccccc2C1)Nc1ccc(F)cc1	DAX1 inh-2 4.2 (no result: NR2E3 ag-1)
Nc1c(C(=O)c2ccccc2)oc2ccc(Br)cc12	DAX1 inh-1 4.3, DAX1 inh-2 5.7
O=C(CN1CCN(Cc2ccc3c(c2)OCO3)CC1)Nc1ccc(F)cc1	DAX1 inh-2 4.8
O=C(Cn1c(=O)[nH]c2ccsc2c1=O)NC1CCCCCC1	DAX1 inh-2 7.3
O=C(COc1ccccc1)Nc1cc(Cl)ccc1Cl	DAX1 inh-2 4.6
CN1C[C@]2(C=C3CCCCC3n3c(=O)n(-c4ccccc4)c(=O)n32)N(C(=O)OCc2ccccc2)C1=NC(=O)c1ccccc1 (stereo partly drawn)	none (no result: NR2E3 ag-1, DAX1 inh-2, NR2E3 ag-2, GASC-1 inh)
CCOc1ccc(C(=O)Nc2cccc(C)n2)cc1	DAX1 inh-1 4.0
COCCCN1C(=O)[C@H](CC(=O)N2CCCC2)[C@]2(C(=O)OC)CCCCC=C12	none (no result: NR2E3 ag-1, DAX1 inh-2, NR2E3 ag-2, GASC-1 inh)
COC(=O)[C@H](CC(C)C)N(CCc1cn(Cc2ccc(C)cc2)nn1)S(=O)(=O)c1ccccc1Br	none (no result: NR2E3 ag-1, DAX1 inh-2, NR2E3 ag-2, GASC-1 inh)
CCCOC(=O)CSC1=C(C#N)C(c2ccccc2OCC)C(C#N)C(=O)N1 (stereo not drawn)	none
Cc1sc2nc(CSC(C)C(=O)Nc3ccccn3)[nH]c(=O)c2c1C (stereo not drawn)	DAX1 inh-1 4.0
CC(C)Nc1nc(-c2cccnc2)nc(-c2ccccc2)c1C#N	none
CC(=O)c1ccc(NC(=O)Nc2ccc3c(c2)nc(C)n3C)cc1	DAX1 inh-1 4.0
COc1cccc(-c2nnc3sc(-c4ccco4)nn23)c1	DAX1 inh-2 4.2
CCOC(=O)c1nn(-c2ccc(C)c(C)c2)cc1O	none
O=C(NCc1ccccc1)C(c1cc2ccccc2o1)n1c(=O)c(-c2ccco2)nc2ccccc21 (stereo not drawn)	DAX1 inh-1 3.9 (no result: NR2E3 ag-1, DAX1 inh-2, NR2E3 ag-2, GASC-1 inh)
C=CCn1c(SCC(C)=O)nnc1-c1ccc2ncccc2c1	DAX1 inh-2 4.9
O=C(O)CN1C(=O)C2(OCCO2)c2cc(Br)ccc21	DAX1 inh-2 5.2 (no result: GASC-1 inh)
C#CCSc1nc(=O)c2cccnc2n1-c1ccc(C)cc1	DAX1 inh-2 4.5
O=c1[nH]cc(N=Cc2cc([N+](=O)[O-])ccc2O)c(=O)[nH]1	none (no result: DAX1 inh-1, DAX1 inh-2, NR2E3 ag-2, SMARCA2 activ)
CCN1CCN(Cc2ccc(NC(=O)c3ccc(C)c(NC(=O)c4cncc(-c5cccs5)c4)c3)cc2C(F)(F)F)CC1	NR2E3 ag-2 82 (no result: NR2E3 ag-1, DAX1 inh-1, GASC-1 inh, SMARCA2 activ)
CN(CC(=O)Nc1c(Cl)cccc1Cl)C(=O)Cc1ccc(S(=O)(=O)N2CCOCC2)s1	none
C#CCNC(=O)C[C@H]1C(=O)N(Cc2ccc(OC)cc2)C2=CCCCC[C@@]21C(=O)OC	none (no result: NR2E3 ag-1, DAX1 inh-2, NR2E3 ag-2, GASC-1 inh)
Cn1c(N)c(-c2nc3cccnc3n2C)sc1=S	DAX1 inh-2 4.2
CCOc1ccc(C(=O)Nc2cc(C)ccn2)cc1	DAX1 inh-1 3.6
Oc1cc(-c2ccc(N3CCCCC3)nc2)cc2cccnc12	DAX1 inh-2 5.6 (no result: NR2E3 ag-1, DAX1 inh-1, GASC-1 inh, SMARCA2 activ)
COc1cc(/C=C/c2noc(-c3ccccc3O)n2)cc(OC)c1OC	none
CN(Cc1nc2ccccc2c(=O)[nH]1)c1ccccc1	DAX1 inh-2 5.3
Cc1ccc(S(=O)(=O)N(C(=O)c2ccncc2)c2ccc3oc4c(c3c2)CCCC4)cc1[N+](=O)[O-]	none
